SMILES strings stand for the structures. Calls of active or inactive are those of the source. The rule behind the calls is not given here.

In assay [1] the target is T1, Free fatty acid receptor 1 (Homo sapiens, UniProt O14842). The assay is described as follows: Partial agonist activity at human GPR40 expressed in CHO cells measured over 20 secs interval by luminometric analysis in presence of 100% human serum. The assay is classed as cell-based. The gist of the method: (§1)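 Aequorin chemiluminescence read-out of calcium flux in a CHO line stably transfected with human GPR40, giving EC50. Run in buffer containing 0.01% human serum albumin, or in 100% human serum to test activity with plasma proteins present.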
T1 sequence (O14842 whole entry): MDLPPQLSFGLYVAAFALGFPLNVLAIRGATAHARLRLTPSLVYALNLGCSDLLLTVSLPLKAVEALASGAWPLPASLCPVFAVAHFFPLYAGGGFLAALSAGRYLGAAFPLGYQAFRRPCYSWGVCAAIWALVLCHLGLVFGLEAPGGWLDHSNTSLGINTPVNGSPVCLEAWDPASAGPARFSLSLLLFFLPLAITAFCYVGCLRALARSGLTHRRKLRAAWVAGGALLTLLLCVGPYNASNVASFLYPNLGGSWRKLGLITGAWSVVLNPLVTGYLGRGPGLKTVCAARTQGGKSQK

In assay [2] the target is T1, Free fatty acid receptor 1. The assay is described as follows: Partial agonist activity at human GPR40 expressed in CHO cells measured over 20 secs interval by luminometric analysis in presence of 0.01% human serum albumin. The assay is classed as cell-based. A digest of the protocol:
as §1

The subject of the next assay is Mus musculus. Nature of the assay: Reduction of blood glucose AUC in human islet transplanted nude chimeric mouse at 100 ug/kg administered 1 hr prior to glucose challenge by OGTT. The assay is classed as functional, organism-based. The gist of the method: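 Nude mice had their endogenous pancreatic β-cells ablated with streptozotocin and were rescued to euglycemia by human islets transplanted under the kidney capsule. Compound was dosed before a glucose challenge, and the glucose AUC was determined.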

Assay [3] deals with T1, Free fatty acid receptor 1. The assay is described as follows: Partial agonist activity at human GPR40 expressed in CHO cells measured over 20 secs interval by luminometric analysis. The assay is classed as cell-based.
In assay [4] the target is T1, Free fatty acid receptor 1. Nature of the assay: Potency index , ratio of EC50 for AMG837 to EC50 for test compound for partial agonist activity at human GPR40 expressed in CHO cells measured over 20 secs interval by luminometric analysis in presence of 0.01% human serum albumin. The assay is classed as cell-based.
A further assay relates to Pancreatic islet. The assay is described as follows: Induction of insulin release in human pancreatic islets. The assay is classed as functional.

Take `Cn1ccnc1[C@@H](CC(=O)O)c1ccc(OCc2cccc(-c3ccc(Cl)cc3Cl)c2)cc1`: the values for the EC50 in assay [1] and in assay [2] were 30000 nM and 69 nM, respectively.

`Cc1cc(Cl)ccc1-c1cccc(COc2ccc([C@H](CC(=O)O)c3nccn3C)cc2)c1C`: the figures for the EC50 in assay [1] and in assay [2] were 23000 nM and 240 nM, respectively.

With `CC[C@H](C)[C@H](NC(=O)[C@H](Cc1ccccc1)NC(=O)[C@H](CCC(=O)O)NC(=O)[C@H](CCCCN)NC(=O)[C@H](C)NC(=O)[C@H](C)NC(=O)[C@H](CCC(=O)O)NC(=O)CNC(=O)[C@H](CCC(=O)O)NC(=O)[C@H](CC(C)C)NC(=O)[C@H](Cc1ccc(O)cc1)NC(=O)[C@H](CO)NC(=O)[C@H](CO)NC(=O)[C@@H](NC(=O)[C@H](CC(=O)O)NC(=O)[C@H](CO)NC(=O)[C@@H](NC(=O)[C@H](Cc1ccccc1)NC(=O)[C@@H](NC(=O)CNC(=O)[C@H](CCC(=O)O)NC(=O)[C@H](C)NC(=O)[C@@H](N)Cc1cnc[nH]1)[C@@H](C)O)[C@@H](C)O)C(C)C)C(=O)N[C@@H](C)C(=O)N[C@@H](Cc1c[nH]c2ccccc12)C(=O)N[C@@H](CC(C)C)C(=O)N[C@H](C(=O)N[C@@H](CCCCN)C(=O)NCC(=O)N[C@@H](CCCNC(=N)N)C(=O)NCC(=O)O)C(C)C`, in the assay on Mus musculus, the result was Active. With `COc1cccc(-c2cccc(COc3ccc([C@H](CC(=O)O)c4nccn4C)cc3)c2)c1`, in assay [2], the EC50 turned out to be 750 nM.

`Cc1ccc(F)cc1-c1cccc(COc2ccc([C@H](CC(=O)O)c3nccn3C)cc2)c1`: the 50% effective concentration (EC50) is 42000 nM in assay [1] and 36 nM in assay [2]. For `Cc1cccc(C)c1-c1cccc(COc2ccc([C@H](CC(=O)O)c3nccn3C)cc2)c1` the same measures were 29000 nM and 58 nM.

For the compound `Cn1ccnc1[C@@H](CC(=O)O)c1ccc(OCc2cccc(-c3ccccc3S(C)(=O)=O)c2)cc1`, the 50% effective concentration (EC50) in assay [2] was found to be 23000 nM.

For the compound `Cn1ccnc1[C@@H](CC(=O)O)c1ccc(OCc2cccc(-c3ccccc3OC(F)(F)F)c2)cc1`, the EC50 was determined as 61000 nM in assay [1] and 112 nM in assay [2].

As to `O=C(O)CC(c1ccncc1)c1ccc(OCc2cccc(-c3ccc(C(F)(F)F)cc3)c2)cc1` (racemic), the concentration giving a half-maximal response (EC50) in assay [3] stood at 190 nM. Consider `Cc1c(Cl)cccc1-c1cccc(COc2ccc([C@H](CC(=O)O)c3nccn3C)cc2)c1`, for which the 50% effective concentration (EC50) was determined as 22000 nM in assay [1] and 61 nM in assay [2]. Take `Cc1ccccc1-c1cccc(COc2ccc([C@H](CC(=O)O)c3nccn3C)cc2)c1`: the results for the EC50 in assay [1] and in assay [2] were 89000 nM and 43 nM, respectively. For the same compound, the Ratio EC50 in assay [4] was determined as 2.

Turning to `Cc1cc(F)ccc1-c1cccc(COc2ccc([C@H](CC(=O)O)c3nccn3C)cc2)c1`, the EC50 in assay [1] turned out to be 21000 nM; in assay [2], 59 nM. For `Cn1ccnc1[C@@H](CC(=O)O)c1ccc(OCc2cccc(-c3ccccc3Cl)c2)cc1`, the half-maximal effective concentration (EC50) in assay [1] turned out to be 56000 nM; in assay [2], 43 nM. For the same compound, in assay [4], the Ratio EC50 amounted to 2. Compound `O=C(O)CC(c1ccc(OCc2cccc(-c3ccc(C(F)(F)F)cc3)c2)cc1)c1cccs1` (racemic) showed an EC50 in assay [3] of 190 nM.

Compound `O=C(O)CC(c1ccc(OCc2cccc(-c3ccc(C(F)(F)F)cc3)c2)cc1)c1cccnc1` (racemic) displayed a 50% effective concentration (EC50) in assay [3] of 400 nM.

Consider `Cc1cc(Cl)ccc1-c1cc(COc2ccc([C@H](CC(=O)O)c3nccn3C)cc2)ccc1C`, for which the EC50 in assay [1] amounted to 9800 nM; in assay [2] it was 97 nM. Turning to `Cn1ccnc1[C@@H](CC(=O)O)c1ccc(OCc2cccc(-c3ccccc3C#N)c2)cc1`, in assay [2], the EC50 was 690 nM. Turning to `O=C(O)CC(c1ccc(OCc2cccc(-c3ccc(C(F)(F)F)cc3)c2)cc1)c1ccccn1` (racemic), the EC50 in assay [3] stood at 330 nM.

Consider `COc1ccc(-c2cccc(COc3ccc([C@H](CC(=O)O)c4nccn4C)cc3)c2)cc1`, for which, in assay [2], the EC50 is 440 nM. As for `CC#C[C@@H](CC(=O)O)c1ccc(OCc2cccc(-c3ccc(C(F)(F)F)cc3)c2)cc1`, the outcome with Pancreatic islet was Active. Take `CCc1ccccc1-c1cccc(COc2ccc([C@H](CC(=O)O)c3nccn3C)cc2)c1`: the values for the half-maximal effective concentration (EC50) in assay [1] and in assay [2] were 65000 nM and 48 nM, respectively. In the case of `O=C(O)CC(c1ccc(OCc2cccc(-c3ccc(C(F)(F)F)cc3)c2)cc1)c1nccs1` (racemic), the response in assay [3] was half-maximal at 120 nM (EC50). The same measure, in the same setting: under `O=C(O)CC(c1ccccc1)c1ccc(OCc2cccc(-c3ccc(C(F)(F)F)cc3)c2)cc1` (racemic) stands 330 nM; under `Cn1ccnc1C(CC(=O)O)c1ccc(OCc2cccc(-c3ccc(C(F)(F)F)cc3)c2)cc1` (racemic), 130 nM. Consider `COc1ccccc1-c1cccc(COc2ccc([C@H](CC(=O)O)c3nccn3C)cc2)c1`, for which the half-maximal effective concentration (EC50) in assay [2] came out at 410 nM.

For the origin of these results see ChEMBL document CHEMBL3751835, “Discovery of the imidazole-derived GPR40 agonist AM-3189” (Bioorg Med Chem Lett, 2016).
